From ChEMBL document CHEMBL1139846, “New fluorescent 2-phenylindolglyoxylamide derivatives as probes targeting the peripheral-type benzodiazepine receptor: design, synthesis, and biological evaluation” (J Med Chem, 2007)
Activity calls are given as the source filed them. The calls are words filed in the database; no cut-off is given here.

Experiments:
[1] = tested on: GABA-A receptor / central benzodiazepine receptor (Rattus norvegicus); assay: Displacement of [3H]flumazenil from central benzodiazepine receptor in rat cerebral cortex membranes at 10 uM; settings: Membrane
Translocator protein = Translocator protein (Rattus norvegicus, UniProt P16257); assay: Displacement of [3H]PK 11195 from peripheral-type benzodiazepine receptor in rat kidney mitochondrial membranes; format: cell membranes, Membrane
Sequence of Translocator protein (P16257 whole entry, looked up): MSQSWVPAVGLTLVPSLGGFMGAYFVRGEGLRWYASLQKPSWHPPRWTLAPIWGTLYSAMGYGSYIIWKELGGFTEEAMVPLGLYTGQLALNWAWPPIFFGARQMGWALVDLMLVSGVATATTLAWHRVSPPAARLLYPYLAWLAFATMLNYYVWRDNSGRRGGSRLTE

[2] = biological target: Translocator protein (Rattus norvegicus) (UniProt P16257); assay: Displacement of 2-(2-(4-fluorophenyl)-1H-indol -3-yl)-N-(6-(7-nitrobenzo[c][1, 2,5]oxadiazol-4-ylamino)hexyl )-2-oxoacetamide from peripheral type benzodiazepine receptor in rat C6 glioma cells at 50 uM; format: cell-based
Sequence of Translocator protein (Rattus norvegicus) (P16257 whole entry, looked up): as above
Outline: (§1)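 Subconfluent rat C6 glioma cells in DMEM preincubated 30 min with PK 11195 or Ip (10 µM to 100 µM range), then stained with fluorescent PBR ligand at final 10 µM in culture medium, 30 min, 37 °C, 5% CO2. PBS wash, 4% paraformaldehyde fixation, fluorescence microscopy; displacement of cytoplasmic (mitochondrial) staining judged visually.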

[3] = biological target: Translocator protein (Rattus norvegicus) (UniProt P16257); assay: Displacement of 2-(2-(4-fluorophenyl)-1H-indol -3-yl)-N-(6-(7-nitrobenzo[c][1, 2,5]oxadiazol-4-ylamino)hexyl )-2-oxoacetamide from peripheral type benzodiazepine receptor in rat C6 glioma cells at 10 uM; format: cell-based
Outline: as §1

Row | Structure (SMILES) | inhibition [1] [%] | Ki (Translocator protein) [nM] | Activity [2] | Activity [3]
1 | O=C(NCCCCCCNc1ccc([N+](=O)[O-])c2nonc12)C(=O)c1c(-c2ccc(F)cc2)[nH]c2ccccc12 | < 10 | 12 |  | 
2 | O=C(NCCNc1ccc([N+](=O)[O-])c2nonc12)C(=O)c1c(-c2ccccc2)[nH]c2ccccc12 | < 10 | 994 |  | 
3 | CCCCCCN(CCCCCC)C(=O)C(=O)c1c(-c2ccc(F)cc2)[nH]c2ccccc12 |  |  | Active | Active
4 | O=C(NCCCCNc1ccc([N+](=O)[O-])c2nonc12)C(=O)c1c(-c2ccc(F)cc2)[nH]c2ccccc12 | < 10 | 23 |  | 
5 | CCC(C)N(C)C(=O)c1cc2ccccc2c(-c2ccccc2Cl)n1 (stereo unspecified) |  |  |  | Active
6 | O=C(NCCCCCCNc1ccc([N+](=O)[O-])c2nonc12)C(=O)c1c(-c2ccccc2)[nH]c2ccccc12 | < 10 |  |  | 
7 | CCCN(CCC)C(=O)Cc1c(-c2ccc(Cl)cc2)nc2ccc(Cl)cn12 [ALPIDEM] |  | 0.5 |  | 
8 | O=C(NCCNc1ccc([N+](=O)[O-])c2nonc12)C(=O)c1c(-c2ccc(F)cc2)[nH]c2ccccc12 | < 10 |  |  | 
9 | O=C(NCCNc1ccc([N+](=O)[O-])c2[n-][o+]nc12)C(=O)c1c(-c2ccc(F)cc2)[nH]c2ccccc12 |  | 835 |  | 
10 | O=C(NCCCCCCNc1ccc([N+](=O)[O-])c2[n-][o+]nc12)C(=O)c1c(-c2ccccc2)[nH]c2ccccc12 |  | 17 |  | 
11 | O=C(NCCCCNc1ccc([N+](=O)[O-])c2nonc12)C(=O)c1c(-c2ccccc2)[nH]c2ccccc12 | < 10 | 42 |  | 
